Experiments:
[1] = target: T1, Bcl-2-related protein A1 (Homo sapiens, UniProt Q16548); assay: Inhibition of N-terminal FITC BH3 peptide binding to GST-tagged Bfl1 by fluorescence polarization assay
T1 sequence (Q16548 whole entry): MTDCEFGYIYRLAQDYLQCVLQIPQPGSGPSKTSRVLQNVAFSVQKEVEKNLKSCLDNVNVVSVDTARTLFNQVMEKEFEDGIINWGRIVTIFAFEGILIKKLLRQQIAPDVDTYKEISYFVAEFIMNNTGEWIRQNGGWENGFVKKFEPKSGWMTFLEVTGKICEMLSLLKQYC
Procedure, shortened: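 Then FITC-Bid BH3 peptide (5.6 nM working solution) was added and incubated 4 h at room temperature. Ten concentrations in 10% DMSO. Fluorescence polarization read at ex 485/em 530 nm. IC50 from sigmoidal dose-response non-linear regression.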

[2] = target: T1, Bcl-2-related protein A1; assay: Inhibition of N-terminal FITC BH3 peptide binding to GST-tagged Bfl1 by time resolved-FRET assay
Procedure, shortened: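 10-point 2-fold dilution series in 10% final DMSO, in duplicate wells. FITC-Bid (5.6 nM) plus Tb-antibody (2.5 nM) was then added and incubated 4 h at room temperature. TR-FRET read at ex 340 nm, signal taken as the 520/490 nm emission ratio.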

Row | SMILES | IC50 [1] | IC50 [2]
1 | O=C1C(Cl)=C(N2CCN(Cc3ccccc3)CC2)C(=O)N1c1ccc(Cl)c(Cl)c1 | 2400 nM | 1300 nM
2 | O=C1C(Cl)=C(N2CCN(CCOCCO)CC2)C(=O)N1c1ccc(Cl)c(Cl)c1 | 300 nM | 400 nM
3 | C[C@@H]1CN(C2=C(Cl)C(=O)N(c3ccc(Cl)c(Cl)c3)C2=O)CCN1 | 600 nM | 800 nM
4 | C[C@H]1CN(C2=C(Cl)C(=O)N(c3ccc(Cl)c(Cl)c3)C2=O)CCN1 | 2200 nM | 1100 nM
5 | CN1CCN(C2=C(Cl)C(=O)N(c3ccc(Cl)c(Cl)c3)C2=O)CC1 | 600 nM | 800 nM
6 | O=C1C(Cl)=C(N2CCCC2)C(=O)N1c1ccc(Cl)c(Cl)c1 | > 50000 nM | > 50000 nM
7 | CN1CCN(C2=C(Cl)C(=O)N(c3ccncc3Cl)C2=O)CC1 | 29000 nM | 35600 nM
8 | CN(C)C1=C(Cl)C(=O)N(c2ccc(Cl)c(Cl)c2)C1=O | 300 nM | 400 nM
9 | CC1C(=O)NCCN1C1=C(Cl)C(=O)N(c2ccc(Cl)c(Cl)c2)C1=O (configuration not stated) | – | 2000 nM
10 | COc1ccccc1N1CCN(C2=C(Cl)C(=O)N(c3ccc(Cl)c(Cl)c3)C2=O)CC1 | 9600 nM | 6200 nM
11 | Cc1cccc(N2C(=O)C(Cl)=C(N3CCN(C)CC3)C2=O)c1 | 12600 nM | 10800 nM
12 | O=C1C(Cl)=C(NCc2ccccc2)C(=O)N1c1ccc(Cl)c(Cl)c1 | > 50000 nM | > 50000 nM
13 | Cc1cccc(N2CCN(C3=C(Cl)C(=O)N(c4ccc(Cl)c(Cl)c4)C3=O)CC2)c1 | > 10000 nM | 8300 nM
14 | O=C1C(Cl)=C(NCCO)C(=O)N1c1ccc(Cl)c(Cl)c1 | > 50000 nM | > 50000 nM
15 | COc1ccc(N2CCN(C3=C(Cl)C(=O)N(c4ccc(Cl)c(Cl)c4)C3=O)CC2)cc1 | > 10000 nM | 8300 nM

Next, values leading:

Row | IC50 [1] | IC50 [2] | SMILES
16 | 2400 nM | 1900 nM | CN1CCN(C2=C(Cl)C(=O)N(c3cc(Cl)cc(Cl)c3)C2=O)CC1
17 | > 10000 nM | > 10000 nM | O=C1C(Cl)=C(N2CCN(c3cccc(C(F)(F)F)c3)CC2)C(=O)N1c1ccc(Cl)c(Cl)c1
18 | 1200 nM | 5000 nM | COc1cccc(N2CCN(C3=C(Cl)C(=O)N(c4ccc(Cl)c(Cl)c4)C3=O)CC2)c1
19 | – | 2100 nM | O=C1C(Cl)=C(N2CCN(Cc3ccc4c(c3)OCO4)CC2)C(=O)N1c1ccc(Cl)c(Cl)c1
20 | 10500 nM | 3300 nM | CCCCN1CCN(C2=C(Cl)C(=O)N(c3ccc(Cl)c(Cl)c3)C2=O)CC1
21 | 1700 nM | 1000 nM | CCN1CCN(C2=C(Cl)C(=O)N(c3ccc(Cl)c(Cl)c3)C2=O)CC1
22 | 240 nM | 620 nM | O=C1C(Cl)=C(N2CCN(CCO)CC2)C(=O)N1c1ccc(Cl)c(Cl)c1
23 | 800 nM | 450 nM | O=C1C(Cl)=C(N2CCOCC2)C(=O)N1c1ccc(Cl)c(Cl)c1
24 | 6800 nM | 3900 nM | CN1CCN(C2=C(Cl)C(=O)N(c3cccc([N+](=O)[O-])c3)C2=O)CC1
25 | 4900 nM | 4100 nM | O=C1C(Cl)=C(N2CCN(c3ccccc3)CC2)C(=O)N1c1ccc(Cl)c(Cl)c1
26 | > 50000 nM | > 50000 nM | O=C1C(Cl)=C(N2CCCCC2)C(=O)N1c1ccc(Cl)c(Cl)c1
27 | > 10000 nM | > 10000 nM | CN1CCN(C2CC(=O)N(c3ccc(Cl)c(Cl)c3)C2=O)CC1 (configuration not stated)
28 | 2100 nM | 1200 nM | CN1CCN(C2=C(Cl)C(=O)N(c3cccc(Cl)c3)C2=O)CC1
29 | > 10000 nM | > 10000 nM | CN1CCN(C2=CC(=O)N(c3ccc(Cl)cc3)C2=O)CC1
30 | 3300 nM | 1000 nM | CN1CCN(C2=C(Cl)C(=O)N(c3ccccc3Cl)C2=O)CC1
31 | – | 1400 nM | CN1CCN(C2=C(Cl)C(=O)N(c3ccc(Cl)cc3Cl)C2=O)CC1
32 | – | 2600 nM | CN1CCN(C2=C(Cl)C(=O)N(c3cccc(Cl)c3Cl)C2=O)CC1
33 | 250 nM | 690 nM | O=C1C(Cl)=C(N2CCN(C/C=C/c3ccccc3)CC2)C(=O)N1c1ccc(Cl)c(Cl)c1

From ChEMBL document CHEMBL1268986, “Inhibition of Bfl-1 with N-aryl maleimides” (Bioorg Med Chem Lett, 2010)
